Measured values from ChEMBL document CHEMBL1149027, “Anti-AIDS agents, 10. Acacetin-7-O-beta-D-galactopyranoside, an anti-HIV principle from Chrysanthemum morifolium and a structure-activity correlation with some related flavonoids” (J Nat Prod, 1994).

Tests used:
[1] = system: Human immunodeficiency virus 1; assay: Antiviral activity against HIV1 3B infected in human H9 cells assessed as inhibition of viral replication after 3 days by p24 antigen capture assay; assay type: functional, organism-based; settings: Human immunodeficiency virus 1, 3B, H9, 72 h
[2] = Therapeutic index, ratio of IC50 for human H9 cells to EC50 for HIV1 3B; assay type: cell-based; settings: read-out: TI
H9 = assay: Cytotoxicity against human H9 cells after 3 days; assay type: cell-based; settings: H9, 72 h
Method in brief: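 Uninfected H9 lymphocytes, given the same 1 h mock incubation at 37° and washing, resuspended at 4 × 10^5 cells/ml. Cultured 3 days at 37° with compound. Cell density counted; IC50 = concentration inhibiting uninfected growth by 50%.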

Work on `O=c1c(O)c(-c2ccc(O)c(O)c2)oc2cc(O)cc(O)c12` [QUERCETIN] yielded an EC50 [1] of 132 µM, a selectivity ratio [2] of 1 and an IC50 (H9) of 132 µM.
Work on `COc1ccc([C@@H]2CC(=O)c3c(O)cc(O[C@@H]4O[C@H](CO[C@@H]5O[C@@H](C)[C@H](O)[C@@H](O)[C@H]5O)[C@@H](O)[C@H](O)[C@H]4O)cc3O2)cc1O` [HESPERIDIN] yielded an EC50 [1] greater than 164 µM and an IC50 (H9) greater than 164 µM.
For `O=c1cc(-c2ccc(Br)cc2)oc2cc(O)cc(O)c12`, the EC50 [1] was 5 µM, the selectivity ratio [2] was 4 and the IC50 (H9) was 21 µM.
`COc1ccc(-c2cc(=O)c3c(O)cc(O[C@@H]4O[C@H](CO)[C@H](O)[C@H](O)[C@H]4O)cc3o2)cc1` gave an EC50 [1] of 8 µM, a selectivity ratio [2] of 5 and an IC50 (H9) of 37 µM.
`O=c1cc(-c2ccccc2)oc2ccccc12` [FLAVONE] gave an EC50 [1] of 50 µM, a selectivity ratio [2] of 1 and an IC50 (H9) of 68 µM.
Work on `O=C(O)[C@H]1O[C@@H](Oc2cc3oc(-c4ccccc4)cc(=O)c3c(O)c2O)[C@H](O)[C@@H](O)[C@@H]1O` [BAICALIN] yielded an EC50 [1] of 112 µM, a selectivity ratio [2] of less than 1 and an IC50 (H9) of 72 µM.
`O=c1c(O)c(-c2ccccc2)oc2ccccc12` [FLAVONOL] gave an EC50 [1] of 13 µM, a selectivity ratio [2] of 1 and an IC50 (H9) of 17 µM.
`O=c1cc(-c2ccccc2)oc2cc(O)cc(O)c12` [CHRYSIN] showed an EC50 [1] of 5 µM, a selectivity ratio [2] of 9 and an IC50 (H9) of 47 µM.
`O=C(CNC(=O)OCc1ccccc1)Oc1cc(O)c2c(=O)cc(-c3ccccc3)oc2c1` gave an EC50 [1] of 9 µM, a selectivity ratio [2] of 3 and an IC50 (H9) of 30 µM.
For `O=C1C[C@@H](c2ccc(O)cc2)Oc2cc(O)cc(O)c21` [NARINGENIN], the EC50 [1] was 92 µM, the selectivity ratio [2] was 3 and the IC50 (H9) was 294 µM.
With `Cc1cn([C@H]2C[C@H](N=[N+]=[N-])[C@@H](CO)O2)c(=O)[nH]c1=O` [ZIDOVUDINE] the EC50 [1] was 0.04 µM.
`O=c1cc(-c2ccc(O)cc2)oc2cc(O[C@@H]3O[C@H](CO)C(O)[C@H](O)[C@H]3O)cc(O)c12` (single isomer, unassigned) [APIGETRIN] showed an EC50 [1] of 61 µM, a selectivity ratio [2] of 2 and an IC50 (H9) of 115 µM.
For `O=c1cc(-c2ccc(Cl)cc2)oc2cc(O)cc(O)c12`, the EC50 [1] was 4 µM, the selectivity ratio [2] was 4 and the IC50 (H9) was 16 µM.
`CCCc1cc(=O)c2c(O)cc(O)cc2o1` gave an EC50 [1] of 27 µM, a selectivity ratio [2] of 3 and an IC50 (H9) of 73 µM.
Compound `O=c1c(O)c(-c2ccc(O)c(O)c2)oc2cc(O)ccc12` [FISETIN] has an EC50 [1] of 122 µM, a selectivity ratio [2] of 1 and an IC50 (H9) of 157 µM.
In the case of `Cc1cc(=O)c2c(O)cc(O)cc2o1` [NOREUGENIN], the EC50 [1] is reported as 49 µM, the selectivity ratio [2] is reported as 4 and the IC50 (H9) is reported as 214 µM.
`Oc1cc(O)c2c(c1)O[C@H](c1ccc(O)c(O)c1)[C@@H](O)C2` [CIANIDANOL] showed an EC50 [1] greater than 345 µM and an IC50 (H9) greater than 345 µM.
In the case of `O=c1c(O)c(-c2cc(O)c(O)c(O)c2)oc2cc(O)cc(O)c12` [MYRICETIN], the EC50 [1] is reported as 35 µM, the selectivity ratio [2] is reported as 2 and the IC50 (H9) is reported as 69 µM.
`O=C1CC(c2ccccc2)Oc2ccccc21` (stereo not drawn) [FLAVANONE] gave an EC50 [1] of 58 µM, a selectivity ratio [2] of 1 and an IC50 (H9) of 45 µM.
In the case of `O=c1cc(-c2ccccc2)oc2c([N+](=O)[O-])c(O)c([N+](=O)[O-])c(O)c12`, the EC50 [1] is reported as 372 µM, the selectivity ratio [2] is reported as 1 and the IC50 (H9) is reported as 372 µM.
`O=c1cc(-c2ccc(O)cc2)oc2cc(O)cc(O)c12` [APIGENIN] showed an EC50 [1] of 9 µM, a selectivity ratio [2] of 4 and an IC50 (H9) of 35 µM.
For `O=c1cc(C2CCCCC2)oc2cc(O)cc(O)c12`, the EC50 [1] was 19 µM, the selectivity ratio [2] was 2 and the IC50 (H9) was 42 µM.
Compound `Nc1c(O)cc(O)c2c(=O)cc(-c3ccccc3)oc12` has an EC50 [1] of 11 µM, a selectivity ratio [2] of 3 and an IC50 (H9) of 34 µM.
`COc1ccc(-c2cc(=O)c3c(O)cc(O[C@@H]4O[C@H](CO[C@@H]5O[C@H](C)[C@@H](O)[C@H](O)[C@@H]5O)[C@@H](O)[C@H](O)[C@H]4O)cc3o2)cc1` gave an EC50 [1] greater than 231 µM and an IC50 (H9) greater than 231 µM.
Compound `O=c1cc(-c2cccc(Cl)c2)oc2cc(O)cc(O)c12` has an EC50 [1] of 4 µM, a selectivity ratio [2] of 3 and an IC50 (H9) of 14 µM.
`O=c1cc(-c2ccccc2)oc2c([N+](=O)[O-])c(O)cc(O)c12` showed an EC50 [1] of 12 µM, a selectivity ratio [2] of 1 and an IC50 (H9) of 12 µM.
With `O=c1c(O)c(-c2ccccc2)oc2cc(O)cc(O)c12` [GALANGIN] the EC50 [1] was 28 µM, the selectivity ratio [2] was 2 and the IC50 (H9) was 44 µM.
Compound `CC(=O)Oc1cc(OC(C)=O)c2c(=O)cc(-c3ccccc3)oc2c1` [CHRYSIN DIACETATE] has an EC50 [1] of 56 µM and an IC50 (H9) greater than 373 µM.
Work on `O=c1cc(-c2ccc(O)c(O)c2)oc2cc(O)cc(O)c12` [LUTEOLIN] yielded an EC50 [1] of 10 µM, a selectivity ratio [2] of 2 and an IC50 (H9) of 16 µM.
`O=c1c(O)c(-c2ccc(O)cc2O)oc2cc(O)cc(O)c12` [MORIN] gave an EC50 [1] greater than 331 µM and an IC50 (H9) greater than 331 µM.
Compound `O=c1cc(-c2ccc(O)c(O)c2)oc2cc(O[C@@H]3O[C@H](CO)[C@@H](O)[C@H](O)[C@H]3O)cc(O)c12` [GALUTEOLIN] has an EC50 [1] of 7 µM, a selectivity ratio [2] of 3 and an IC50 (H9) of 25 µM.
With `O=c1cc(-c2ccccc2Cl)oc2cc(O)cc(O)c12` the EC50 [1] was 5 µM, the selectivity ratio [2] was 3 and the IC50 (H9) was 17 µM.
With `CC(=O)OC[C@H]1O[C@@H](Oc2cc(OC(C)=O)c3c(=O)cc(-c4ccc(OC(C)=O)c(OC(C)=O)c4)oc3c2)[C@H](OC(C)=O)[C@@H](OC(C)=O)[C@@H]1OC(C)=O` the EC50 [1] was 6 µM, the selectivity ratio [2] was 1 and the IC50 (H9) was 6 µM.
`O=c1cc(-c2ccccc2)oc2c(O)c(O)ccc12` [7,8-DIHYDROXYFLAVONE] gave an EC50 [1] of 10 µM, a selectivity ratio [2] of 1 and an IC50 (H9) of 14 µM.
Compound `O=c1cc(-c2ccc(F)cc2)oc2cc(O)cc(O)c12` has an EC50 [1] of 4 µM, a selectivity ratio [2] of 3 and an IC50 (H9) of 13 µM.
